The target of test [1] is Tyrosine-protein kinase SYK (Homo sapiens) (UniProt P43405). The experiment in a line: Binding affinity to wild-type human partial length SYK (D354 to N635 residues) expressed in bacterial expression system assessed as residual binding level at 1 uM by Kinomescan method relative to control.
The test system of test [2] is Phosphatidylinositol 4,5-bisphosphate 3-kinase catalytic subunit alpha isoform (Homo sapiens), P42336 [E545A]. As to the kind of experiment: Binding affinity to human partial length PIK3CA E545A mutant (R108 to N1068 residues) expressed in mammalian expression system assessed as residual binding level at 1 uM by Kinomescan method relative to control. The method, boiled down:
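KinomeScan active site-directed competition binding panel (468 kinases), compound tested at 1 μM. Result expressed as remaining kinase signal versus DMSO control (percent of control).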

For test [3], the target named is Serine/threonine-protein kinase MRCK gamma (Homo sapiens) (UniProt Q6DT37). The experiment in a line: Binding affinity to wild-type human partial length DMPK2 (S46 to S408 residues) expressed in bacterial expression system assessed as residual binding level at 1 uM by Kinomescan method relative to control.
Test [4] deals with Serine/threonine-protein kinase D1 (Homo sapiens) (UniProt Q15139). The experiment in a line: Binding affinity to wild-type human partial length PRKD1 (G551 to E870 residues) expressed in bacterial expression system assessed as residual binding level at 1 uM by Kinomescan method relative to control.
The target of test [5] is Serine/threonine-protein kinase 36 (Homo sapiens) (UniProt Q9NRP7). The experiment in a line: Binding affinity to wild-type human partial length STK36 (M1 to T271 residues) expressed in bacterial expression system assessed as residual binding level at 1 uM by Kinomescan method relative to control. The method, boiled down:
(§1)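 Active site-directed competition binding panel (KinomeScan, 468 kinases). Test compound at 1 μM. Read-out is kinase binding remaining versus DMSO control, expressed as percent of control. Scores above 35% are treated as weak binding.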

The target in test [6] is Mitogen-activated protein kinase; ERK1/ERK2 (Homo sapiens) (UniProt P27361+P28482). As to the kind of experiment: Inhibition of ERK1/2 in human HCC827 cells assessed as blocking of ERK1/2 pulldown at 1 uM in presence of TL13-68 incubated for 2 hrs by Western blot analysis. The class given is cell-based. The method, boiled down:
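H1975 or HCC827 cells treated with 1 μM compound or DMSO for 2 h, rinsed twice in cold PBS, and lysed in M-PER with protease/phosphatase inhibitors. Lysate rocked overnight at 4 °C with 1 μM TL13-68, then streptavidin pulldown with five cold washes. Bound kinases detected by Western blot. Two independent experiments.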
Background: Immunoblotting shows a protein as a band on a membrane.

Test [7] deals with Tyrosine-protein kinase receptor Tie-1 (Homo sapiens) (UniProt P35590). As to the kind of experiment: Binding affinity to wild-type human partial length TIE1 (T819 to A1138 residues) expressed in bacterial expression system assessed as residual binding level at 1 uM by Kinomescan method relative to control. The essentials:
as §1

Test [8] concerns the target Ribosomal protein S6 kinase alpha-1 (Homo sapiens) (UniProt Q15418). As to the kind of experiment: Binding affinity to wild-type human partial length C- terminal RSK1 kinase domain 2 (P360 to L681 residues) expressed in bacterial expression system assessed as residual binding level at 1 uM by Kinomescan method relative to control.
Test [9] addresses Insulin receptor (Homo sapiens) (UniProt P06213). The experiment in a line: Binding affinity to wild-type human partial length INSR (P997 to E1318 residues) expressed in mammalian expression system assessed as residual binding level at 1 uM by Kinomescan method relative to control.
For test [10], the target named is Myosin-IIIb (Homo sapiens) (UniProt Q8WXR4). The experiment in a line: Binding affinity to wild-type human partial length MYO3B (M1 to D357 residues) expressed in bacterial expression system assessed as residual binding level at 1 uM by Kinomescan method relative to control.
Test [11] addresses Calcium/calmodulin-dependent protein kinase type II subunit alpha (Homo sapiens) (UniProt Q9UQM7). As to the kind of experiment: Binding affinity to wild-type human partial length CAMK2A (M1 to K328 residues) expressed in bacterial expression system assessed as residual binding level at 1 uM by Kinomescan method relative to control.
The target in test [12] is Ribosomal protein S6 kinase alpha-3 (Homo sapiens) (UniProt P51812). The experiment in a line: Binding affinity to wild-type human partial length N- terminal RSK2 kinase domain 1 (M1 to D394 residues) expressed in mammalian expression system assessed as residual binding level at 1 uM by Kinomescan method relative to control.
Test [13] has as its target Testis-specific serine/threonine-protein kinase 1 (Homo sapiens) (UniProt Q9BXA7). As to the kind of experiment: Binding affinity to wild-type human full length TSSK1B (M1 to Q367 residues) expressed in bacterial expression system assessed as residual binding level at 1 uM by Kinomescan method relative to control. The essentials:
(§2)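 KinomeScan, an active site-directed competition binding panel of 468 kinases. The test compound was at 1 μM. The readout is remaining kinase binding as a percentage of the DMSO control. Scores above 35% were treated as weak binding and not listed.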

The target of test [14] is Serine/threonine-protein kinase ICK (Homo sapiens) (UniProt Q9UPZ9). The experiment in a line: Binding affinity to wild-type human partial length ICK (M1 to P314 residues) expressed in mammalian expression system assessed as residual binding level at 1 uM by Kinomescan method relative to control. The essentials:
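Active-site-directed competition binding panel of 468 kinases (KinomeScan), compound at 1 μM. The read-out is kinase remaining bound, given as a percentage of the DMSO control. […]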

The target of test [15] is Muscle, skeletal receptor tyrosine-protein kinase (Homo sapiens) (UniProt O15146). As to the kind of experiment: Binding affinity to wild-type human partial length MUSK (M553 to V869 residues) expressed in bacterial expression system assessed as residual binding level at 1 uM by Kinomescan method relative to control.
Test [16] deals with Homeodomain-interacting protein kinase 1 (Homo sapiens) (UniProt Q86Z02). As to the kind of experiment: Binding affinity to wild-type human partial length HIPK1 (M146 to I555 residues) expressed in mammalian expression system assessed as residual binding level at 1 uM by Kinomescan method relative to control.
Test [17] concerns the target Activin receptor type-1-like (Homo sapiens) (UniProt P37023). As to the kind of experiment: Binding affinity to wild-type human ACVRL1 (L164 to Q503 residues) expressed in bacterial expression system assessed as residual binding level at 1 uM by Kinomescan method relative to control. The method, boiled down:
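Active-site-directed KinomeScan competition binding panel covering 468 kinases, compound tested at 1 μM. Each readout is the kinase signal remaining with compound, expressed as a percentage of the DMSO control. […]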

Test [18] addresses Testis-specific serine/threonine-protein kinase 3 (Homo sapiens) (UniProt Q96PN8). The experiment in a line: Binding affinity to wild-type human full length TSSK3 (M1 to T268 residues) expressed in mammalian expression system assessed as residual binding level at 1 uM by Kinomescan method relative to control. The essentials: as §2
In test [19] the target is Protein kinase C epsilon type (Homo sapiens) (UniProt Q02156). The experiment in a line: Binding affinity to wild-type human partial length PRKCE (A378 to P737 residues) expressed in mammalian expression system assessed as residual binding level at 1 uM by Kinomescan method relative to control.
Test [20] concerns the target Serine/threonine-protein kinase Nek5 (Homo sapiens) (UniProt Q6P3R8). The experiment in a line: Binding affinity to wild-type human partial length NEK5 (M1 to M279 residues) expressed in bacterial expression system assessed as residual binding level at 1 uM by Kinomescan method relative to control.

The structures appear in SMILES notation. Active and inactive are the calls of the source. No cut-off for these calls is given here.

Muscle, skeletal receptor tyrosine-protein kinase (Homo sapiens), sequence (O15146 whole entry, the tested form may be a part): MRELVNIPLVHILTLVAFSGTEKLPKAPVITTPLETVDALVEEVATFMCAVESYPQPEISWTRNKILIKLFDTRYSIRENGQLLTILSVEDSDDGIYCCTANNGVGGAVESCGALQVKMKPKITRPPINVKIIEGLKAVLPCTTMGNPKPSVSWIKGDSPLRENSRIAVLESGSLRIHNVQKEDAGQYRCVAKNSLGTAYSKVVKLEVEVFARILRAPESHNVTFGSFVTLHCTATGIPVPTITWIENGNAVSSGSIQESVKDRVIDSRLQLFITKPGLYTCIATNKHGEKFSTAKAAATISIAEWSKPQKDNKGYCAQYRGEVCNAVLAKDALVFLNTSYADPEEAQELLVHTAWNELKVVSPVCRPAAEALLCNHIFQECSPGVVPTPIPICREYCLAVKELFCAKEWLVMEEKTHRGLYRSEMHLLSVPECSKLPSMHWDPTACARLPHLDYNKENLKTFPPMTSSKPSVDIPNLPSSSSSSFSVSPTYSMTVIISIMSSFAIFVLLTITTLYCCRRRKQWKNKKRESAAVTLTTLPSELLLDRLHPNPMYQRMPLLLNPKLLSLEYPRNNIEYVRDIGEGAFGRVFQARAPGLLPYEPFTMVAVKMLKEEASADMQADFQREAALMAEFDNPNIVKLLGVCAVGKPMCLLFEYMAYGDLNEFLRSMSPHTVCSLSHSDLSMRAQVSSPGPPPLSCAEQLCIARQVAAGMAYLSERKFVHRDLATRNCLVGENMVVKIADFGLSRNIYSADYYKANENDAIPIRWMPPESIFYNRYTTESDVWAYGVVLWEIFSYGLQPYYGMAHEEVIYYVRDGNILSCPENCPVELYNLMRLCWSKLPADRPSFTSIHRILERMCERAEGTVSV
Tyrosine-protein kinase receptor Tie-1 (Homo sapiens), sequence (P35590 whole entry, the tested form may be a part): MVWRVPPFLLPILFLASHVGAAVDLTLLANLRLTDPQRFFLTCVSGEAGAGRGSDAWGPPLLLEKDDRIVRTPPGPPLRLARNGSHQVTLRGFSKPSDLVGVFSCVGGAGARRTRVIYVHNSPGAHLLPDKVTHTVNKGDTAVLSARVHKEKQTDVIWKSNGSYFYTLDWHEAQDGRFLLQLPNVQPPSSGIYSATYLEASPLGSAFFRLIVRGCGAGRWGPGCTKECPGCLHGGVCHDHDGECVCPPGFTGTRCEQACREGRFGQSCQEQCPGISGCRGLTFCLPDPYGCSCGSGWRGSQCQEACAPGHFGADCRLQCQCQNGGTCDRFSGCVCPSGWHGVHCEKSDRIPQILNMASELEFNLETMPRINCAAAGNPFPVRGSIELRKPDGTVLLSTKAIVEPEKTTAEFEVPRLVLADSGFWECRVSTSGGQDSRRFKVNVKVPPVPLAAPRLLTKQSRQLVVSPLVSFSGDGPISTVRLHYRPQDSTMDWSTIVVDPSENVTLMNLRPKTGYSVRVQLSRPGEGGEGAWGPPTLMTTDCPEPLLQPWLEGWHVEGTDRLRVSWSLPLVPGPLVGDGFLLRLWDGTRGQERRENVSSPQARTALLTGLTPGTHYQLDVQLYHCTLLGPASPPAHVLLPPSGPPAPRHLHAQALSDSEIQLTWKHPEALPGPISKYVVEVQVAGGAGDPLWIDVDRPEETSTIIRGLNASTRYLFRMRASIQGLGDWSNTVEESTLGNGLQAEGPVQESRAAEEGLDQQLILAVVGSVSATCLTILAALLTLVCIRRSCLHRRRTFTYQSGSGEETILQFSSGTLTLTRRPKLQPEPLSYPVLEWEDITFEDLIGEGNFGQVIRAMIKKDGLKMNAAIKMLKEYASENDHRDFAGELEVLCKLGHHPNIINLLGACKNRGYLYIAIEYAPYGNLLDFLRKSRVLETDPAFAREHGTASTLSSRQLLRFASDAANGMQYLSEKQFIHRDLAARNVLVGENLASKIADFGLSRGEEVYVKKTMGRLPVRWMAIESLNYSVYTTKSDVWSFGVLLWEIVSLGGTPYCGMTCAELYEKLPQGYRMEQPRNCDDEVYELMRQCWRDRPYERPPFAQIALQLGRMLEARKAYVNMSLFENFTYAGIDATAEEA
Homeodomain-interacting protein kinase 1 (Homo sapiens), sequence (Q86Z02 whole entry, looked up, the tested form may be a part): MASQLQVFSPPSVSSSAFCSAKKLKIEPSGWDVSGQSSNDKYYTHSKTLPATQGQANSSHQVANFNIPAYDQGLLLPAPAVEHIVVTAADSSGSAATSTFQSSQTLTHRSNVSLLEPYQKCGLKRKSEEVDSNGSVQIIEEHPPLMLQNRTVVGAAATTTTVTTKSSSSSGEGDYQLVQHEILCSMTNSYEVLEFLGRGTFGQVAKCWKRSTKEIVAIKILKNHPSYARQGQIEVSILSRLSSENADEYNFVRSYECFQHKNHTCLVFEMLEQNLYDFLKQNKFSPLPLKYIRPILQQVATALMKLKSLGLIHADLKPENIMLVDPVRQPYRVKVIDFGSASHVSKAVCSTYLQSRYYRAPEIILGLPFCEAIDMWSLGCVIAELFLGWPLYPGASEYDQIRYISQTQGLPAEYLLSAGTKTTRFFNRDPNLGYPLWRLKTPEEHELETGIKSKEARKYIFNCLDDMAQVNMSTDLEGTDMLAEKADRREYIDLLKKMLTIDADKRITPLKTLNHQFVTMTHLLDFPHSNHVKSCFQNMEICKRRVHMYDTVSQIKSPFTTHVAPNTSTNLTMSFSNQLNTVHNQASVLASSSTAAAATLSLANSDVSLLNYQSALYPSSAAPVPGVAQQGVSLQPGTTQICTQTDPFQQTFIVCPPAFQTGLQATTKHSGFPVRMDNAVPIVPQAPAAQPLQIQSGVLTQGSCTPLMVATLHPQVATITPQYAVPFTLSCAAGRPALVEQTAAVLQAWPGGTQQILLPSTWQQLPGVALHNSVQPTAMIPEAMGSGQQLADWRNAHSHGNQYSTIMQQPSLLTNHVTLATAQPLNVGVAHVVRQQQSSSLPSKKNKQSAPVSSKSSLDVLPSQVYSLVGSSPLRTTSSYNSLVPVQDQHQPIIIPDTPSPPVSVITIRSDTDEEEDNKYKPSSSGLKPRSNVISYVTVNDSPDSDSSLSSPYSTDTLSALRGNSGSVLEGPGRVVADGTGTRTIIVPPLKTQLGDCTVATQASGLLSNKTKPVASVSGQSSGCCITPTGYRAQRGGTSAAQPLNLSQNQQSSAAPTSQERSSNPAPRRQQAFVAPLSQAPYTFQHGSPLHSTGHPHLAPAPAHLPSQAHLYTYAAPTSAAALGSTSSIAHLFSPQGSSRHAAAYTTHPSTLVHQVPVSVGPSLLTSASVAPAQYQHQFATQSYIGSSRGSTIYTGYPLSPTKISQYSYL
Activin receptor type-1-like (Homo sapiens), sequence (P37023 whole entry, the tested form may be a part): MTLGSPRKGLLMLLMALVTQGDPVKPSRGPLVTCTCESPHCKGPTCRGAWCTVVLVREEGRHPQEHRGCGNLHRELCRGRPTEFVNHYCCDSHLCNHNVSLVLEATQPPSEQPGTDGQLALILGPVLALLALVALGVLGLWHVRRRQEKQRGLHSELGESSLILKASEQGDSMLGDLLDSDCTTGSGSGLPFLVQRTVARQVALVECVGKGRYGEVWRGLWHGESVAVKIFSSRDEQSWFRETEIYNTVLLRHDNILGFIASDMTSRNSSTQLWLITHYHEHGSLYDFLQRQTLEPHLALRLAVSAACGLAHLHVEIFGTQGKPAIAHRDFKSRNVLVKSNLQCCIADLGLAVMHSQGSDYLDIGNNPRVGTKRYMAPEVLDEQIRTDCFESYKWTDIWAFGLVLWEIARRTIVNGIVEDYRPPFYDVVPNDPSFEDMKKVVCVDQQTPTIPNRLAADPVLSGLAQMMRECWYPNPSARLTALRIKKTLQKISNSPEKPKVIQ
Testis-specific serine/threonine-protein kinase 1 (Homo sapiens), sequence (Q9BXA7 whole entry, the tested form may be a part): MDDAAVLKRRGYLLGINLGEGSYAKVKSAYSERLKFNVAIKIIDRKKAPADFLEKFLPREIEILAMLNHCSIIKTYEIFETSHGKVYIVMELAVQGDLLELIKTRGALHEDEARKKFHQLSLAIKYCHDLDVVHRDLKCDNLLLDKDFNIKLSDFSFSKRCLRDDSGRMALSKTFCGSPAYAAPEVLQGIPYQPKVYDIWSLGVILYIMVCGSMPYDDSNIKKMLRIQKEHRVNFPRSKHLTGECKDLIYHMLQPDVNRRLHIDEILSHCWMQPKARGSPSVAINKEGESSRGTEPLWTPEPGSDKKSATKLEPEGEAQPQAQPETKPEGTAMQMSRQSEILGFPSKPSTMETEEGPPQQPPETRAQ
Mitogen-activated protein kinase; ERK1/ERK2 (Homo sapiens), sequence (P27361 whole entry, looked up): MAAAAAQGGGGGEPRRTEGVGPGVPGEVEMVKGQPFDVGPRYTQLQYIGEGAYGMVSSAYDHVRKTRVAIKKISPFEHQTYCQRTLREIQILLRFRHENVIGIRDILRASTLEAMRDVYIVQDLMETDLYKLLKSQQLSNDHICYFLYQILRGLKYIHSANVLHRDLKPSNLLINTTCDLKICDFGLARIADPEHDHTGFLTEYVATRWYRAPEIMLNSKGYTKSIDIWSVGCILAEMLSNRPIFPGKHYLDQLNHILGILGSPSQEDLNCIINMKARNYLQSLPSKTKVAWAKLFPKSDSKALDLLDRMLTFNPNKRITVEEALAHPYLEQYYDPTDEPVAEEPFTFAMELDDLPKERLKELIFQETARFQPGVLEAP
Mitogen-activated protein kinase; ERK1/ERK2 (Homo sapiens), sequence (P28482 whole entry, looked up): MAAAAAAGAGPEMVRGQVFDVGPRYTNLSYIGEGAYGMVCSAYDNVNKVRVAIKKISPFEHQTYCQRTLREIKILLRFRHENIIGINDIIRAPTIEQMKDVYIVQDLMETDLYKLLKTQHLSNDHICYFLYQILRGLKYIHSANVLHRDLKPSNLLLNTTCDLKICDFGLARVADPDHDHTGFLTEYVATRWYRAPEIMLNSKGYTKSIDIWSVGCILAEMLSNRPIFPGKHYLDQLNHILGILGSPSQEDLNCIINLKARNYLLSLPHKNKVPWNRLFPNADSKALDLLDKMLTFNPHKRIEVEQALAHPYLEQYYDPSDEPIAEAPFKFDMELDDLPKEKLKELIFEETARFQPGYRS

For the compound `C=CC(=O)Nc1ccccc1Nc1nc(Nc2ccc(N3CCN(C)CC3)cc2)ncc1C(=O)Nc1c(C)cccc1Cl`, the Activity in [1] came out at 100%; in test [2] it was 94%; in test [3], 100%; in test [4], 100%; in test [5], 47%; in test [7], 83%. The Activity in test [8] worked out at 100%; in test [9] it was 100%; in test [10], 91%; in test [11] it was 100%; in [12] it was 75%; in test [13] it was 86%. Also, the Activity in [14] amounted to 96%; in test [15], 100%; in [16] it was 100%; in test [17], 100%; in test [18], 90%; in [19] it was 100%. Also, the Activity in test [20] was 100%. Besides, in test [6], the inhibition result was “inactive”.

The values are drawn from ChEMBL document CHEMBL4354843, “Structure-Based Design of a Potent and Selective Covalent Inhibitor for SRC Kinase That Targets a P-Loop Cysteine” (J Med Chem, 2020).
